In ChEMBL document CHEMBL1145845, “Acetogenins as selective inhibitors of the human ovarian 1A9 tumor cell line” (2003) one finds EC50 and Inhibition data, which are given here for 7 molecules.

Each structure is given as a SMILES string. Converted amounts (≈) assume the structure as drawn.

Type in all cases: functional
One test has as its system PC-3. Nature of the test: Effective dose required for inhibitory activity against PC-3 human tumor cell line. Conditions: read-out: ED50 (the source's name). Put shortly:
(§1)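 Human tumor lines were grown in RPMI-1640 with 25 mM HEPES, 0.25% sodium bicarbonate, 10% FBS and 100 µg/mL kanamycin. KB-VIN is a vincristine-resistant KB subline, and PTX10 is a 1A9 subline with mutated β-tubulin. Trypsinized cells (1500–7500/well) got compound from DMSO stock for 3 days continuous. Cells were fixed with cold 50% TCA, stained with 0.4% SRB, and read at 562 nm. ED50 is the 50% growth-reduction concentration; not active means ≤5% inhibition at the top concentration.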

Another test concerns MCF7. Nature of the test: Effective dose required for inhibitory activity against MCF-7 human tumor cell line. The conditions noted are these: read-out: ED50 (the source's name). The procedure, abridged: as §1
In test [1] the test system is KB. Nature of the test: Effective dose required for inhibitory activity against KB-VIN human tumor cell line. Conditions: read-out: ED50 (the source's name). The procedure, abridged:
as §1

The next test concerns A549. Nature of the test: Effective dose required for inhibitory activity against A549 human tumor cell line. The conditions noted are these: read-out: ED50 (the source's name). Put shortly: as §1
For another test, the system named is HCT-8. The experiment in a line: Effective dose required for inhibitory activity against HCT-8 human tumor cell line. The conditions noted are these: read-out: ED50 (the source's name). Put shortly: as §1
For the next test, the system named is HOS. The experiment in a line: Effective dose required for inhibitory activity against HOS human tumor cell line. Conditions: read-out: ED50 (the source's name). Put shortly:
as §1

A further test has as its system 1A9. Nature of the test: Effective dose required for inhibitory activity against 1A9 human tumor cell line. Conditions: read-out: ED50 (the source's name). The procedure, abridged: as §1
Test [2] has as its system KB. Nature of the test: Effective dose required for inhibitory activity against KB human tumor cell line. Conditions: read-out: ED50 (the source's name). The procedure, abridged:
as §1

Another test deals with CAKI-1. The experiment in a line: Effective dose required for inhibitory activity against CAK1 human tumor cell line. Conditions: read-out: ED50 (the source's name). Put shortly:
as §1

The subject of another test is 1A9/ptx-10. Nature of the test: Percent inhibition against PTX10 human tumor cell line at >10 ug/mL.
The next test relates to SK-MEL-2. Nature of the test: Effective dose required for inhibitory activity against SK-MEL-2 human tumor cell line. Conditions: read-out: ED50 (the source's name). The procedure, abridged: as §1

Usually Inhibition stands for the percentage by which the read-out fell short of the control. Turning to `CCCCCCCCCCCC[C@@H](O)[C@H]1CC[C@@H]([C@@H](O)CCCCC(=O)CCCCCCCC2=C[C@H](C)OC2=O)O1` [COROSSOLONE], the EC50 in the test with PC-3 was 13.5 mg/L (≈ 23.3 µM); with MCF7, 7.9 mg/L (≈ 13.6 µM); with KB [1] it was above 20 mg/L; in the test with A549 it was 19 mg/L (≈ 32.8 µM); with HCT-8, above 20 mg/L; in the test with HOS it was above 20 mg/L. The EC50 in the test with 1A9 was 0.82 mg/L (≈ 1.42 µM); in the test on KB [2], 18 mg/L (≈ 31.1 µM); with CAKI-1 it was above 20 mg/L; in the test with SK-MEL-2, 18.8 mg/L (≈ 32.5 µM). The molecule further returned an Inhibition with 1A9/ptx-10 of 37%.
Turning to `CCCCCCCCCCCCC(O)C(O)CCC(O)[C@H]1CC[C@H](CCCCCCC[C@@H](O)CC2=C[C@H](C)OC2=O)O1` (some centres not stated), the EC50 with PC-3 is above 20 mg/L; in the test on MCF7 it was 11.5 mg/L (≈ 19.3 µM); in the test on KB [1], above 20 mg/L; in the test on A549, above 20 mg/L; with HCT-8, above 20 mg/L; in the test on HOS it was above 20 mg/L. In addition, the EC50 is 0.07 mg/L (≈ 0.117 µM) in the test with 1A9, above 20 mg/L in the test on KB [2], above 20 mg/L with CAKI-1 and above 20 mg/L with SK-MEL-2. Besides, in the test on 1A9/ptx-10, the Inhibition is given as 37%.
For `CCCCCCCC/C=C\CC[C@H](O)[C@@H]1CC[C@@H]([C@H](O)CCCCC(O)CCCCCC(O)CC2=C[C@H](C)OC2=O)O1` (some centres not stated), the EC50 turned out to be 15.3 mg/L (≈ 25.7 µM) in the test on PC-3; 7.6 mg/L (≈ 12.8 µM) in the test with MCF7; 17.5 mg/L (≈ 29.4 µM) in the test with KB [1]; 17 mg/L (≈ 28.6 µM) with A549; 14.4 mg/L (≈ 24.2 µM) in the test with HCT-8; 17 mg/L (≈ 28.6 µM) with HOS. Also, the EC50 in the test on 1A9 is 0.93 mg/L (≈ 1.56 µM); in the test on KB [2], 13 mg/L (≈ 21.9 µM); with CAKI-1, 19 mg/L (≈ 31.9 µM); with SK-MEL-2, 17 mg/L (≈ 28.6 µM). In the test on 1A9/ptx-10, this molecule yielded an Inhibition of 40%.
For the molecule `CCCCCCCCCCCCCC[C@@H](O)[C@H]1CC[C@H]([C@H](O)CCC(O)CCCCCCCC2=C[C@H](C)OC2=O)O1` (some centres not stated), the EC50 in the test on PC-3 was 16.8 mg/L (≈ 28.9 µM); in the test with MCF7 it was 9 mg/L (≈ 15.5 µM); with KB [1] it was above 20 mg/L; with A549 it was 20 mg/L (≈ 34.4 µM); in the test on HCT-8 it was 20 mg/L (≈ 34.4 µM); in the test on HOS, above 20 mg/L. For the same molecule, the EC50 in the test with 1A9 was 0.81 mg/L (≈ 1.39 µM); in the test with KB [2] it was 17.3 mg/L (≈ 29.8 µM); with CAKI-1, above 20 mg/L; in the test with SK-MEL-2 it was above 20 mg/L. Besides, in the test on 1A9/ptx-10, the Inhibition is listed as 43%.
As to `CCCCCCCC(O)C(O)CC[C@H](O)[C@@H]1CC[C@@H](CCCCCCCCCC[C@H](O)CC2=C[C@H](C)OC2=O)O1` (some centres not stated), the EC50 in the test with PC-3 is above 20 mg/L; in the test on MCF7, 15.5 mg/L (≈ 27.2 µM); in the test with KB [1] it was above 20 mg/L; in the test on A549, above 20 mg/L; with HCT-8, above 20 mg/L; in the test with HOS it was above 20 mg/L. In addition, the EC50 is 0.68 mg/L (≈ 1.2 µM) in the test on 1A9, 18 mg/L (≈ 31.6 µM) in the test on KB [2], above 20 mg/L in the test with CAKI-1 and above 20 mg/L in the test with SK-MEL-2. The same molecule yielded an Inhibition in the test with 1A9/ptx-10 of 27%.
Take `CCCCCCCC(O)C(O)CCCC[C@@H](O)[C@H]1CC[C@H](CCCCCCCCCCCCC2=C[C@H](C)OC2=O)O1` (some centres not stated): the EC50 in the test on PC-3 was 17.5 mg/L (≈ 30.1 µM); in the test with MCF7, 10.5 mg/L (≈ 18.1 µM); with KB [1], above 20 mg/L; with A549 it was above 20 mg/L; in the test with HCT-8, above 20 mg/L; with HOS, above 20 mg/L. Besides, the EC50 is 0.77 mg/L (≈ 1.33 µM) in the test on 1A9, 15.1 mg/L (≈ 26 µM) in the test on KB [2], above 20 mg/L in the test on CAKI-1 and 17.5 mg/L (≈ 30.1 µM) in the test on SK-MEL-2. Moreover, the Inhibition in the test on 1A9/ptx-10 is 37%.
As for `CCCCCCCCCCCC[C@@H](O)[C@H]1CC[C@H]([C@H](O)CCCCC(=O)CCCCC[C@@H](O)CC2=C[C@H](C)OC2=O)O1` [ANNONACINONE], the EC50 is above 20 mg/L with PC-3; 11.5 mg/L (≈ 19.3 µM) with MCF7; above 20 mg/L with KB [1]; above 20 mg/L with A549; above 20 mg/L in the test with HCT-8; above 20 mg/L in the test with HOS. For the same molecule, the EC50 is 0.74 mg/L (≈ 1.24 µM) with 1A9, 18.3 mg/L (≈ 30.8 µM) in the test on KB [2], above 20 mg/L in the test with CAKI-1 and above 20 mg/L in the test with SK-MEL-2. The molecule also had an Inhibition with 1A9/ptx-10 of 36%.
